The structures appear in SMILES notation. Values after ≈ are worked out from the molar mass of the structure shown.

The test system of one data set is Escherichia coli. The data set is described as follows: Antibacterial activity against clinical isolate of Escherichia coli after 24 hrs by twofold microdilution broth method. It counts as functional. Summed up: (§1)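 Clinical isolates grown in Mueller-Hinton broth at 37 °C; inoculum diluted in MHB to 10^6 CFU. Compounds from 20,000 µg/ml DMSO stocks, twofold serial dilution across ten wells, with medium-only and organism-only controls. Incubated 24 h in ambient air. MIC taken as the lowest concentration with no visible growth by eye. Three replicates.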
(In general: Broth dilution looks for growth in wells or tubes with falling amounts of substance.)

The next data set concerns Staphylococcus aureus. The data set is described as follows: Antibacterial activity against clinical isolate of Staphylococcus aureus after 24 hrs by twofold microdilution broth method. It counts as functional. Summed up: as §1
The subject of the next data set is Candida albicans. The data set can be described thus: Antifungal activity against Candida albicans CMCC (F) 98001 after 24 hrs by twofold microdilution broth method. It counts as functional. Conditions: CMCC (F) 98001, 24 h. Summed up: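 Strain CMCC(F) 98001 grown in Sabouraud dextrose broth at 25 °C; inoculum diluted in SDB to 10^6 CFU. Compounds from 20,000 µg/ml DMSO stocks, twofold serial dilution across ten wells, with medium-only and organism-only controls. Incubated 24 h. MIC read by eye as the lowest concentration with no visible growth. Three replicates.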

Data set [1] can be described thus: Cytotoxicity against rat IEC-6 cells assessed as cell survival at 10 uM after 72 hrs by MTT assay relative to control. It counts as cell-based. Conditions: read-out: Survival. Summed up:
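IEC-6 intestinal epithelial cells were exposed to each compound at a fixed 10 µM for 72 h alongside an untreated blank control. Viability was read by MTT reduction and expressed as survival rate (SR). Compounds with SR between 70% and 100% were classed as noncytotoxic or hypocytotoxic.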
(Formazan colour is commonly taken as a measure of viable cells.)

Another data set deals with IEC-6. The data set is described as follows: Induction of XBP1 promoter DNA activation in rat IEC-6 cells at 10 uM after 48 hrs by dual luciferase reporter gene assay relative to control. It counts as cell-based. On the technique in general: A reporter such as luciferase makes a cellular process visible.
Data set [2] can be described thus: Induction of XBP1 promoter DNA activation in rat IEC-6 cells after 48 hrs by dual luciferase reporter gene assay. It counts as cell-based. Conditions: IEC-6, 48 h.

What is called MIC is the lowest concentration that inhibits growth of the organism. High values mean a less susceptible organism, low ones a more susceptible organism. As for `CCCCCCCCCNCc1c2n(c(=O)c3c(OC)c(OC)ccc13)CCc1cc(OC)c(OC)cc1-2`, the MIC is over 250 µg/mL with Escherichia coli, 15.6 µg/mL (≈ 29.9 µM) with Staphylococcus aureus and 62.5 µg/mL (≈ 120 µM) with Candida albicans. In data set [1], the viability at 72 h, 10 µM fell in the range of 70 to 100%.
As for `CCOC(=O)CCCCCCCc1c2[n+](cc3c(OC)c(OC)ccc13)CCc1cc(OC)c(OC)cc1-2.[Cl-]`, the MIC in the data set with Escherichia coli was 250 µg/mL; in the data set on Staphylococcus aureus it was 7.81 µg/mL; in the data set on Candida albicans it was 62.5 µg/mL. Besides, the viability at 72 h, 10 µM in data set [1] fell in the range of 70 to 100%.
The matching figures for `CCCNC(=O)c1c2n(c(=O)c3c(OC)c(OC)ccc13)CCc1cc(OC)c(OC)cc1-2`: over 250 µg/mL, over 250 µg/mL, over 250 µg/mL and 70 to 100%.
For `CCCCCC(=O)c1c2[n+](cc3c(OC)c(OC)ccc13)CCc1cc(OC)c(OC)cc1-2.[Cl-]`, in that order: 250 µg/mL, 62.5 µg/mL, over 250 µg/mL and 70 to 100%.
For `CCCCCCCCNCc1c2n(c(=O)c3c(OC)c(OC)ccc13)CCc1cc(OC)c(OC)cc1-2`, in that order: over 250 µg/mL, 31.2 µg/mL (≈ 61.4 µM), 250 µg/mL (≈ 491 µM) and 70 to 100%.
Usually EC50 stands for the midpoint of the concentration-response curve. Read a high EC50 as weaker potency. Take `CCC(=O)c1c2[n+](cc3c(OC)c(OC)ccc13)CCc1cc(OC)c(OC)cc1-2.[Cl-]`: the MIC against Escherichia coli, with Staphylococcus aureus and in the data set with Candida albicans was over 250 µg/mL in each case. The viability at 72 h, 10 µM in data set [1] lay in the range of 70 to 100%. This molecule registered a fold change (FC) in the data set with IEC-6 of 1.01. In data set [2], this molecule displayed an EC50 of 301 nM.
`COc1cc2c(cc1OC)-c1c(C(=O)NC3CC3)c3ccc(OC)c(OC)c3c(=O)n1CC2`: the MIC against Escherichia coli, against Staphylococcus aureus and in the data set on Candida albicans was over 250 µg/mL each time. For the same molecule, in data set [1], the viability at 72 h, 10 µM fell in the range of 70 to 100%. Besides, the fold change (FC) in the data set with IEC-6 stood at 1.36. Further, the EC50 in data set [2] was 1000 nM.
With `CCCC(=O)c1c2[n+](cc3c(OC)c(OC)ccc13)CCc1cc(OC)c(OC)cc1-2.[Cl-]`, the values for the MIC in the data set with Escherichia coli, in the data set on Staphylococcus aureus and against Candida albicans were over 250 µg/mL, 250 µg/mL and over 250 µg/mL, respectively. In data set [1], the viability at 72 h, 10 µM lay in the range of 70 to 100%. The molecule further displayed a fold change (FC) in the data set with IEC-6 of 1.59. This molecule came in with an EC50 in data set [2] of 338 nM.
For the molecule `COc1cc2c(cc1OC)-c1c(C(=O)O)c3ccc(OC)c(OC)c3c(=O)n1CC2`, the MIC in the data set with Escherichia coli, in the data set on Staphylococcus aureus and with Candida albicans was over 250 µg/mL in each case. In data set [1], the viability at 72 h, 10 µM fell in the range of 70 to 100%.
For the molecule `CCOC(=O)CCCc1c2[n+](cc3c(OC)c(OC)ccc13)CCc1cc(OC)c(OC)cc1-2.[Cl-]`, the values for the minimal inhibitory concentration (MIC) against Escherichia coli, against Staphylococcus aureus and in the data set with Candida albicans were over 250 µg/mL, 125 µg/mL and over 250 µg/mL, respectively. Further, in data set [1], the viability at 72 h, 10 µM lay within 70 to 100%.
As to `CCCNCc1c2n(c(=O)c3c(OC)c(OC)ccc13)CCc1cc(OC)c(OC)cc1-2`, the MIC in the data set with Escherichia coli, in the data set with Staphylococcus aureus and in the data set on Candida albicans was over 250 µg/mL each time. In addition, the viability at 72 h, 10 µM in data set [1] lay within 70 to 100%.
Regarding `CCOC(=O)CCCCCCc1c2[n+](cc3c(OC)c(OC)ccc13)CCc1cc(OC)c(OC)cc1-2.[Cl-]`, the MIC is over 250 µg/mL in the data set with Escherichia coli, 15.6 µg/mL in the data set on Staphylococcus aureus and 125 µg/mL against Candida albicans. Moreover, the viability at 72 h, 10 µM in data set [1] fell in the range of 70 to 100%.
For `CCCCCCNCc1c2n(c(=O)c3c(OC)c(OC)ccc13)CCc1cc(OC)c(OC)cc1-2`, in that order: over 250 µg/mL, 250 µg/mL (≈ 520 µM), over 250 µg/mL and 70 to 100%.
For the molecule `CCOC(=O)c1c2[n+](cc3c(OC)c(OC)ccc13)CCc1cc(OC)c(OC)cc1-2.[Cl-]`, the MIC against Escherichia coli, with Staphylococcus aureus and against Candida albicans was over 250 µg/mL each time. In data set [1], the viability at 72 h, 10 µM was 70 to 100%.
Turning to `C[C@H]1COc2c(N3CCN(C)CC3)c(F)cc3c(=O)c(C(=O)O)cn1c23.C[C@H]1COc2c(N3CCN(C)CC3)c(F)cc3c(=O)c(C(=O)O)cn1c23.O` [LEVOFLOXACIN], the MIC with Escherichia coli is under 1.95 µg/mL; against Staphylococcus aureus, under 1.95 µg/mL; against Candida albicans, over 250 µg/mL.
`COc1cc2c(cc1OC)-c1c(C=O)c3ccc(OC)c(O)c3c(=O)n1CC2`: the MIC in the data set with Escherichia coli, against Staphylococcus aureus and with Candida albicans was over 250 µg/mL in each case. The viability at 72 h, 10 µM in data set [1] was 70 to 100%.
As to `COc1cc2c(cc1OC)-c1cc3ccc(OC)c(OC)c3c[n+]1CC2.[Cl-]` [PALMATINE CHLORIDE], the minimum inhibitory concentration (MIC) is over 250 µg/mL with Escherichia coli, 250 µg/mL in the data set with Staphylococcus aureus and over 250 µg/mL with Candida albicans. The viability at 72 h, 10 µM in data set [1] fell in the range of 70 to 100%.
On to `CCOC(=O)CCCCCc1c2[n+](cc3c(OC)c(OC)ccc13)CCc1cc(OC)c(OC)cc1-2.[Cl-]`, for which the MIC in the data set on Escherichia coli was over 250 µg/mL; in the data set on Staphylococcus aureus it was 62.5 µg/mL; in the data set on Candida albicans, over 250 µg/mL. In addition, the viability at 72 h, 10 µM in data set [1] lay in the range of 70 to 100%.
For `CCCCNC(=O)c1c2n(c(=O)c3c(OC)c(OC)ccc13)CCc1cc(OC)c(OC)cc1-2`, the MIC in the data set on Escherichia coli, in the data set on Staphylococcus aureus and against Candida albicans was over 250 µg/mL each time. In addition, the viability at 72 h, 10 µM in data set [1] lay within 70 to 100%.
Consider `CCOC(=O)CCCCc1c2[n+](cc3c(OC)c(OC)ccc13)CCc1cc(OC)c(OC)cc1-2.[Cl-]`, for which the MIC in the data set on Escherichia coli is over 250 µg/mL; in the data set with Staphylococcus aureus, 125 µg/mL; in the data set on Candida albicans, over 250 µg/mL. The viability at 72 h, 10 µM in data set [1] fell in the range of 70 to 100%.
With `CCCCCNC(=O)c1c2n(c(=O)c3c(OC)c(OC)ccc13)CCc1cc(OC)c(OC)cc1-2`, the MIC against Escherichia coli, in the data set on Staphylococcus aureus and in the data set with Candida albicans was over 250 µg/mL each time. In data set [1], the viability at 72 h, 10 µM lay in the range of 70 to 100%. For the same molecule, the fold change (FC) in the data set on IEC-6 came out at 1.21. Also, a half-maximal response in data set [2] (EC50) required 1000 nM.
`COc1cc2c(cc1OC)-c1c(C(C)=O)c3ccc(OC)c(OC)c3c[n+]1CC2.[Cl-]`: the MIC against Escherichia coli, against Staphylococcus aureus and in the data set on Candida albicans was over 250 µg/mL in each case. Further, the viability at 72 h, 10 µM in data set [1] was 70 to 100%.
As for `CCCCCCCNCc1c2n(c(=O)c3c(OC)c(OC)ccc13)CCc1cc(OC)c(OC)cc1-2`, the MIC is over 250 µg/mL against Escherichia coli, 125 µg/mL (≈ 253 µM) against Staphylococcus aureus and over 250 µg/mL in the data set on Candida albicans. Further, the viability at 72 h, 10 µM in data set [1] was 70 to 100%.
`CCOC(=O)Cc1c2[n+](cc3c(OC)c(OC)ccc13)CCc1cc(OC)c(OC)cc1-2.[Cl-]`: the MIC in the data set with Escherichia coli was over 250 µg/mL; with Staphylococcus aureus, 250 µg/mL; against Candida albicans, over 250 µg/mL. The viability at 72 h, 10 µM in data set [1] lay within 70 to 100%.
`CCCCC(=O)c1c2[n+](cc3c(OC)c(OC)ccc13)CCc1cc(OC)c(OC)cc1-2.[Cl-]`: the MIC in the data set on Escherichia coli was over 250 µg/mL; against Staphylococcus aureus, 125 µg/mL; against Candida albicans it was over 250 µg/mL. Besides, the viability at 72 h, 10 µM in data set [1] lay in the range of 70 to 100%. The molecule further returned a fold change (FC) in the data set on IEC-6 of 1.29. Besides, in data set [2], a half-maximal response (EC50) required 340 nM.
For the molecule `COc1cc2c(cc1OC)-c1cc3ccc(OC)c(OC)c3c(=O)n1CC2`, the MIC in the data set on Escherichia coli, against Staphylococcus aureus and against Candida albicans was over 250 µg/mL in each case. For the same molecule, in data set [1], the viability at 72 h, 10 µM was in the range of 70 to 100%.
Regarding `CCCCCNCc1c2n(c(=O)c3c(OC)c(OC)ccc13)CCc1cc(OC)c(OC)cc1-2`, the MIC in the data set with Escherichia coli, against Staphylococcus aureus and against Candida albicans was over 250 µg/mL in each case. Further, the viability at 72 h, 10 µM in data set [1] is 70 to 100%.
Consider `CCCCNCc1c2n(c(=O)c3c(OC)c(OC)ccc13)CCc1cc(OC)c(OC)cc1-2`, for which the MIC in the data set with Escherichia coli, in the data set with Staphylococcus aureus and in the data set with Candida albicans was over 250 µg/mL throughout. The viability at 72 h, 10 µM in data set [1] was in the range of 70 to 100%.

Values taken from ChEMBL document CHEMBL4219240, “Syntheses and structure-activity relationships on antibacterial and anti-ulcerative colitis properties of quaternary 13-substituted palmatines and 8-oxo-13-substituted dihydropalmatines” (Bioorg Med Chem, 2018).
